{"source": "ChEMBL document CHEMBL1122798", "about": "“Trypanocidal 1,3-arylene diketone bis(guanylhydrazone)s. Structure-activity relationships among substituted and heterocyclic analogues” (1984)", "format_in_all_cases": "functional", "key": {"Mus musculus [1]": {"tested_on": "Mus musculus", "test": "Compound was tested for Trypanocidal Activity in mice at 10 mg/kg; 1/20"}, "Mus musculus [2]": {"tested_on": "Mus musculus", "test": "Compound was tested for Trypanocidal Activity in mice at 40 mg/kg; 1/5"}, "Mus musculus [3]": {"tested_on": "Mus musculus", "test": "Compound was tested for Trypanocidal Activity in mice at 6 mg/kg; 0/10"}, "Mus musculus [4]": {"tested_on": "Mus musculus", "test": "Compound was tested for Trypanocidal Activity in mice at 25 mg/kg; 4/5"}, "Mus musculus [5]": {"tested_on": "Mus musculus", "test": "Compound was tested for Trypanocidal Activity in mice at 15 mg/kg; 11/20"}, "Mus musculus [6]": {"tested_on": "Mus musculus", "test": "Compound was tested for Trypanocidal Activity in mice at 15 mg/kg; 0/5"}, "Mus musculus [7]": {"tested_on": "Mus musculus", "test": "Compound was tested for Trypanocidal Activity in mice at 40 mg/kg; 0/5"}, "Mus musculus [8]": {"tested_on": "Mus musculus", "test": "Compound was tested for Trypanocidal Activity in mice at 10 mg/kg; 0/5"}, "Mus musculus [9]": {"tested_on": "Mus musculus", "test": "Compound was tested for Trypanocidal Activity in mice at 25 mg/kg; 0/5"}, "Mus musculus [10]": {"tested_on": "Mus musculus", "test": "Compound was tested for Trypanocidal Activity in mice at 60 mg/kg; 0/5"}, "Mus musculus [11]": {"tested_on": "Mus musculus", "test": "Compound was tested for Trypanocidal Activity in mice at 25 mg/kg; 0/15"}, "Mus musculus [12]": {"tested_on": "Mus musculus", "test": "Compound was tested for Trypanocidal Activity in mice at 6 mg/kg; 0/5"}, "Mus musculus [13]": {"tested_on": "Mus musculus", "test": "Compound was tested for Trypanocidal Activity in mice at 100 mg/kg; 3/10"}, "Mus musculus [14]": {"tested_on": "Mus musculus", "test": "Compound was tested for Trypanocidal Activity in mice at 40 mg/kg; 12/25"}, "Mus musculus [15]": {"tested_on": "Mus musculus", "test": "Compound was tested for Trypanocidal Activity in mice at 60 mg/kg; 9/25", "in_short": "(§1)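 Female Swiss-Webster mice (20–25 g) were infected ip with 5×10^4 T. brucei EATRO 110 organisms in fresh mouse blood diluted with minimum essential medium. Groups of 5 or 10 received a single ip dose in normal saline (solution or milled suspension, 20 μL/g) 6 h post-infection. Deaths within 72 h were scored as toxic. Survivors aparasitemic at 28 days (tail-blood wet films, phase contrast) counted as cures. ED50 was computed by Bliss/Litchfield–Wilcoxon, excluding toxic dosages.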"}, "Mus musculus [16]": {"tested_on": "Mus musculus", "test": "Compound was tested for Trypanocidal Activity in mice at 150 mg/kg; 1/5"}, "Mus musculus [17]": {"tested_on": "Mus musculus", "test": "Compound was tested for Trypanocidal Activity in mice at 15 mg/kg; 0/10"}, "Mus musculus [18]": {"tested_on": "Mus musculus", "test": "Compound was tested for Trypanocidal Activity in mice at 25 mg/kg; 1/20"}, "Mus musculus [19]": {"tested_on": "Mus musculus", "test": "Compound was tested for Trypanocidal Activity in mice at 25 mg/kg; 10/10"}, "Mus musculus [20]": {"tested_on": "Mus musculus", "test": "Compound was tested for Trypanocidal Activity in mice at 4 mg/kg; 10/30"}, "Mus musculus [21]": {"tested_on": "Mus musculus", "test": "Compound was tested for Trypanocidal Activity in mice at 6 mg/kg; 14/30"}, "Mus musculus [22]": {"tested_on": "Mus musculus", "test": "Tested for Trypanocidal Activity in mice at 10 mg/kg; 17/20", "in_short": "as §1"}, "Mus musculus [23]": {"tested_on": "Mus musculus", "test": "Compound was tested for Trypanocidal Activity in mice at 100 mg/kg; 0/5"}, "Mus musculus [24]": {"tested_on": "Mus musculus", "test": "Compound was tested for Trypanocidal Activity in mice at 1.5 mg/kg; 0/20"}, "Mus musculus [25]": {"species": "Mus musculus", "test": "Effective dose against Trypanosoma brucei infection in mice", "in_short": "as §1"}, "Mus musculus [26]": {"tested_on": "Mus musculus", "test": "Compound was tested for Trypanocidal Activity in mice at 15 mg/kg; 10/10"}, "Mus musculus [27]": {"tested_on": "Mus musculus", "test": "Compound was tested for Trypanocidal Activity in mice at 2.5 mg/kg; 5/30"}, "Mus musculus [28]": {"tested_on": "Mus musculus", "test": "Compound was tested for Trypanocidal Activity in mice at 40 mg/kg; 10/10"}, "Mus musculus [29]": {"tested_on": "Mus musculus", "test": "Compound was tested for Trypanocidal Activity in mice at 60 mg/kg; toxic deaths; 1/10"}, "Mus musculus [30]": {"tested_on": "Mus musculus", "test": "Compound was tested for Trypanocidal Activity in mice at 4 mg/kg; 0/10"}, "Mus musculus [31]": {"tested_on": "Mus musculus", "test": "Compound was tested for Trypanocidal Activity in mice at 15 mg/kg; 14/25"}, "Mus musculus [32]": {"tested_on": "Mus musculus", "test": "Compound was tested for Trypanocidal Activity in mice at 100 mg/kg; 1/5"}, "Mus musculus [33]": {"tested_on": "Mus musculus", "test": "Compound was tested for Trypanocidal Activity in mice at 40 mg/kg; 13/15"}, "Mus musculus [34]": {"tested_on": "Mus musculus", "test": "Compound was tested for Trypanocidal Activity in mice at 10 mg/kg; 11/30"}, "Mus musculus [35]": {"tested_on": "Mus musculus", "test": "Compound was tested for Trypanocidal Activity in mice at 6 mg/kg; 0/20"}, "Mus musculus [36]": {"tested_on": "Mus musculus", "test": "Compound was tested for Trypanocidal Activity in mice at 25 mg/kg; 16/20"}, "Mus musculus [37]": {"tested_on": "Mus musculus", "test": "Compound was tested for Trypanocidal Activity in mice at 60 mg/kg; 5/5"}, "Mus musculus [38]": {"tested_on": "Mus musculus", "test": "Compound was tested for Trypanocidal Activity in mice at 1.5 mg/kg; 0/10"}, "Mus musculus [39]": {"tested_on": "Mus musculus", "test": "Compound was tested for Trypanocidal Activity in mice at 15 mg/kg; 19/20"}, "Mus musculus [40]": {"tested_on": "Mus musculus", "test": "Compound was tested for Trypanocidal Activity in mice at 10 mg/kg; 20/20"}, "Mus musculus [41]": {"tested_on": "Mus musculus", "test": "Compound was tested for Trypanocidal Activity in mice at 2.5 mg/kg; 1/10"}, "Mus musculus [42]": {"tested_on": "Mus musculus", "test": "Compound was tested for Trypanocidal Activity in mice at 25 mg/kg; 18/20"}, "Mus musculus [43]": {"tested_on": "Mus musculus", "test": "Compound was tested for Trypanocidal Activity in mice at 60 mg/kg; 3/5"}, "Mus musculus [44]": {"tested_on": "Mus musculus", "test": "Compound was tested for Trypanocidal Activity in mice at 6 mg/kg; 17/20"}, "Mus musculus [45]": {"tested_on": "Mus musculus", "test": "Compound was tested for Trypanocidal Activity in mice at 4 mg/kg; 10/20"}}, "data": [{"smiles": "C/C(=N\\NC(=N)N)c1cncc(/C(C)=N/NC(=N)N)c1.Cl", "values": [{"measurement": "Cures/total", "setting": "Mus musculus [1]", "result": 1}, {"measurement": "Cures/total", "setting": "Mus musculus [2]", "result": 1}, {"measurement": "Cures/total", "setting": "Mus musculus [3]", "result": 0}, {"measurement": "Cures/total", "setting": "Mus musculus [4]", "result": 4}, {"measurement": "Cures/total", "setting": "Mus musculus [5]", "result": 11}]}, {"smiles": "Br.C/C(=N\\NC1=NCCN1)c1cccc(/C(C)=N/NC2=NCCN2)c1", "values": [{"measurement": "Cures/total", "setting": "Mus musculus [6]", "result": 0}, {"measurement": "Cures/total", "setting": "Mus musculus [7]", "result": 0}, {"measurement": "Cures/total", "setting": "Mus musculus [8]", "result": 0}, {"measurement": "Cures/total", "setting": "Mus musculus [9]", "result": 0}]}, {"smiles": "CCCC/C(=N\\NC(=N)N)c1cccc(/C(CCCC)=N/NC(=N)N)c1.Cl", "values": [{"measurement": "Cures/total", "setting": "Mus musculus [7]", "result": 0}, {"measurement": "Cures/total", "setting": "Mus musculus [10]", "result": 0}, {"measurement": "Cures/total", "setting": "Mus musculus [11]", "result": 0}]}, {"smiles": "C/C(=N\\NC(=N)N)c1cc(/C(C)=N/NC(=N)N)cc([N+](=O)[O-])c1.Cl", "values": [{"measurement": "Cures/total", "setting": "Mus musculus [12]", "result": 0}, {"measurement": "Cures/total", "setting": "Mus musculus [13]", "result": 3}, {"measurement": "Cures/total", "setting": "Mus musculus [14]", "result": 12}, {"measurement": "Cures/total", "setting": "Mus musculus [15]", "result": 9}, {"measurement": "Cures/total", "setting": "Mus musculus [16]", "result": 1}, {"measurement": "Cures/total", "setting": "Mus musculus [8]", "result": 0}, {"measurement": "Cures/total", "setting": "Mus musculus [17]", "result": 0}, {"measurement": "Cures/total", "setting": "Mus musculus [18]", "result": 1}]}, {"smiles": "CCO.COc1cc(/C(C)=N/NC(=N)N)cc(/C(C)=N/NC(=N)N)c1.Cl", "values": [{"measurement": "Cures/total", "setting": "Mus musculus [19]", "result": 10}, {"measurement": "Cures/total", "setting": "Mus musculus [20]", "result": 10}, {"measurement": "Cures/total", "setting": "Mus musculus [21]", "result": 14}, {"measurement": "Cures/total", "setting": "Mus musculus [22]", "result": 17}, {"measurement": "Cures/total", "setting": "Mus musculus [23]", "result": 0}, {"measurement": "Cures/total", "setting": "Mus musculus [24]", "result": 0}, {"measurement": "ED50", "setting": "Mus musculus [25]", "result": 5.4, "unit": "mg/kg"}, {"measurement": "Mice cured (number)", "setting": "Mus musculus [26]", "result": 10}, {"measurement": "Cures/total", "setting": "Mus musculus [27]", "result": 5}, {"measurement": "Cures/total", "setting": "Mus musculus [28]", "result": 10}, {"measurement": "Cures/total", "setting": "Mus musculus [29]", "result": 1}]}, {"smiles": "C/C(=N\\NC(=N)N)c1ccc(/C(C)=N/NC(=N)N)s1.CC(C)O.Cl", "values": [{"measurement": "Cures/total", "setting": "Mus musculus [30]", "result": 0}, {"measurement": "Cures/total", "setting": "Mus musculus [31]", "result": 14}, {"measurement": "Cures/total", "setting": "Mus musculus [32]", "result": 1}, {"measurement": "ED50", "setting": "Mus musculus [25]", "result": 14, "unit": "mg/kg"}, {"measurement": "Cures/total", "setting": "Mus musculus [33]", "result": 13}, {"measurement": "Cures/total", "setting": "Mus musculus [34]", "result": 11}, {"measurement": "Cures/total", "setting": "Mus musculus [35]", "result": 0}, {"measurement": "Cures/total", "setting": "Mus musculus [36]", "result": 16}, {"measurement": "Cures/total", "setting": "Mus musculus [37]", "result": 5}]}, {"smiles": "C/C(=N\\NC(=N)N)c1cccc(/C(C)=N/NC(=N)N)n1.Cl", "values": [{"measurement": "Cures/total", "setting": "Mus musculus [38]", "result": 0}, {"measurement": "Cures/total", "setting": "Mus musculus [39]", "result": 19}, {"measurement": "Cures/total", "setting": "Mus musculus [40]", "result": 20}, {"measurement": "Cures/total", "setting": "Mus musculus [23]", "result": 0}, {"measurement": "ED50", "setting": "Mus musculus [25]", "result": 4.1, "unit": "mg/kg"}, {"measurement": "Cures/total", "setting": "Mus musculus [41]", "result": 1}, {"measurement": "Cures/total", "setting": "Mus musculus [42]", "result": 18}, {"measurement": "Cures/total", "setting": "Mus musculus [43]", "result": 3}, {"measurement": "Cures/total", "setting": "Mus musculus [28]", "result": 10}, {"measurement": "Cures/total", "setting": "Mus musculus [44]", "result": 17}, {"measurement": "Cures/total", "setting": "Mus musculus [45]", "result": 10}]}, {"smiles": "C/C(=N\\NC(=N)N)c1cccc(/C(C)=N/NC(=N)N)c1N.Cl", "values": [{"measurement": "Cures/total", "setting": "Mus musculus [6]", "result": 0}, {"measurement": "Cures/total", "setting": "Mus musculus [7]", "result": 0}, {"measurement": "Cures/total", "setting": "Mus musculus [9]", "result": 0}]}]}
